Measured values as given in ChEMBL document CHEMBL1154472, “Synthesis and anti-HIV-1 integrase activities of 3-aroyl-2,3-dihydro-1,1-dioxo-1,4,2-benzodithiazines” (Eur J Med Chem, 2009).

How the values were obtained:
[1] = target: T1, Human immunodeficiency virus type 1 integrase (Human immunodeficiency virus 1, UniProt Q7ZJM1, H114A); test: Inhibition of HIV1 integrase H114A mutant 3'-end processing activity
[2] = target: T2, Human immunodeficiency virus type 1 integrase (Human immunodeficiency virus 1, UniProt Q7ZJM1); test: Inhibition of HIV1 integrase strand transfer activity in presence of magnesium
T2 sequence (Q7ZJM1 whole entry): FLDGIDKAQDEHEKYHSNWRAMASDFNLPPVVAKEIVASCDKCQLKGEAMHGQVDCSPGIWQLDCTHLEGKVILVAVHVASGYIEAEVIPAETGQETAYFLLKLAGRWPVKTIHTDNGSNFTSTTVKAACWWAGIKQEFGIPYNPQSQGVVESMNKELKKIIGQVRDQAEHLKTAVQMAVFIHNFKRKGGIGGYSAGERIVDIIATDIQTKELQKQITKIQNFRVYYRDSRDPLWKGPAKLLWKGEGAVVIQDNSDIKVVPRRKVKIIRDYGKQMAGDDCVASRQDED
Procedure, shortened: (§1)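 Wild-type HIV-1 IN (200 nM final), expressed in E. coli BL21(DE3)pLysS, was preincubated with inhibitor for 30 min at 30 °C in HEPES/MOPS buffer containing glycerol, BSA and 10% DMSO, with Mg2+ as the cofactor. IC50 was derived.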

[3] = target: T2, Human immunodeficiency virus type 1 integrase; test: Inhibition of HIV1 integrase 3'-end processing activity in presence of magnesium; procedure, shortened: as §1
[4] = target: T1, Human immunodeficiency virus type 1 integrase; test: Inhibition of HIV1 integrase H114A mutant strand transfer activity
[5] = target: T3, Human immunodeficiency virus type 1 integrase (Human immunodeficiency virus 1, UniProt Q7ZJM1, Y99S); test: Inhibition of HIV1 integrase Y99S mutant strand transfer activity
T3 sequence (Q7ZJM1 entry or part of it Y99S): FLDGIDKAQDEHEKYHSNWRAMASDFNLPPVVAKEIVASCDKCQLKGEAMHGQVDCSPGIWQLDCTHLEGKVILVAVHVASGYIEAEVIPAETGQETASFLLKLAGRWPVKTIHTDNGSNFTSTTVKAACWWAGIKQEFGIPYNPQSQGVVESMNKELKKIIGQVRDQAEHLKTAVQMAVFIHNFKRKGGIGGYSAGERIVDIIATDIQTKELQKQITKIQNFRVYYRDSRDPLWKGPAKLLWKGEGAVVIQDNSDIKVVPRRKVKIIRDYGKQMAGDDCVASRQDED

[6] = target: T3, Human immunodeficiency virus type 1 integrase; test: Inhibition of HIV1 integrase Y99S mutant 3'-end processing activity
[7] = target: T2, Human immunodeficiency virus type 1 integrase; test: Inhibition of HIV1 integrase strand transfer activity
Procedure, shortened: (§2)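 Wild-type HIV-1 IN, expressed in E. coli BL21(DE3)pLysS after 1 mM IPTG induction, was preincubated at 200 nM final with inhibitor at 30 °C for 30 min. The buffer held 50 mM NaCl, HEPES pH 7.5, 10% glycerol, 7.5 mM MnCl2, 0.1 mg/ml BSA, 10 mM 2-mercaptoethanol, 10% DMSO and 25 mM MOPS pH 7.2. IC50 was taken from the reaction.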

[8] = target: T2, Human immunodeficiency virus type 1 integrase; test: Inhibition of HIV1 integrase 3'-end processing activity; procedure, shortened: as §2

T1 sequence (Q7ZJM1 entry or part of it H114A): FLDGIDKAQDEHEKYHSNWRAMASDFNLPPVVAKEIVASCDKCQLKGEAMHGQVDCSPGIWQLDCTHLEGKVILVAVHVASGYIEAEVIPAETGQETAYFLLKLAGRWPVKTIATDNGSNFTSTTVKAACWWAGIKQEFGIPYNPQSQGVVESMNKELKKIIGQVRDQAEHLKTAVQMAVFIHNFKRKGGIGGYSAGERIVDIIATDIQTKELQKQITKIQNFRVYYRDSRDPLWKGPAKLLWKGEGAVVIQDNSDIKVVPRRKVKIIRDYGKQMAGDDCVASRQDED

Compound | IC50 [1] [µM] | IC50 [2] [µM] | IC50 [3] [µM] | IC50 [4] [µM] | IC50 [5] [µM] | IC50 [6] [µM] | IC50 [7] [µM] | IC50 [8] [µM]
Cc1cc2c(cc1Cl)SC(C(=O)c1ccccc1)NS2(=O)=O (centres undefined) | 15 | 27 | 60 | 9 | 18 | 90 | 5 | 7
Cc1cc2c(cc1Cl)SC(C(=O)c1ccc(Br)cc1)=NS2(=O)=O |  |  |  |  |  |  | 30 | 30
Cc1cc(Cl)cc2c1S(=O)(=O)N=C(C(=O)c1ccc(Cl)cc1)S2 |  |  |  |  |  |  | 25 | 22
Cc1cc2c(cc1Cl)SC(C(=O)c1cccc([N+](=O)[O-])c1)NS2(=O)=O (centres undefined) |  |  |  |  |  |  | 28 | 32
O=C(C1=NS(=O)(=O)c2ccc(Cl)cc2S1)c1ccc(Cl)cc1 | 20 |  |  | 18 | 20 | 100 | 90 | 100
Cc1cc(Cl)cc2c1S(=O)(=O)NC(C(=O)c1ccc(Cl)c(Cl)c1)S2 (centres undefined) |  |  |  |  |  |  | 14 | 20
Cc1cc2c(cc1Cl)SC(C(=O)c1ccccc1)=NS2(=O)=O | 15 |  |  | 9 | 18 | 90 | 12 | 12
Cc1cc(Cl)cc2c1S(=O)(=O)N=C(C(=O)c1ccc3ccccc3c1)S2 | 33 |  |  | 23 | 23 | 70 | 7 | 22
Cc1cc(Cl)cc2c1S(=O)(=O)NC(C(=O)c1ccc(Cl)cc1)S2 (centres undefined) |  |  |  |  |  |  | 14 | 23
Cc1cc(Cl)cc2c1S(=O)(=O)NC(C(=O)c1ccc3ccccc3c1)S2 (centres undefined) | 33 | 51 | 83 | 23 | 23 | 70 | 6 | 9
O=C(C1=NS(=O)(=O)c2ccc(Cl)cc2S1)c1ccc(Cl)c(Cl)c1 | 18 |  |  | 18 | 20 | 90 | 124 | 61.2
Cc1cc2c(cc1Cl)SC(C(=O)c1ccc3ccccc3c1)=NS2(=O)=O |  |  |  |  |  |  | 3 | 28
O=C(C1=NS(=O)(=O)c2ccc(Cl)cc2S1)c1ccc2ccccc2c1 | 9 |  |  | 15 | 15 | 100 | 8 | 8
Cc1cc2c(cc1Cl)SC(C(=O)c1ccc(Cl)cc1)NS2(=O)=O (centres undefined) | 18 | 40 | 63 | 16 | 20 | 90 | 4 | 6
O=C(c1ccc(Cl)c(Cl)c1)C1NS(=O)(=O)c2ccccc2S1 (centres undefined) |  |  |  |  |  |  | 15 | 22
O=C(c1ccc2ccccc2c1)C1NS(=O)(=O)c2ccc(Cl)cc2S1 (centres undefined) | 9 | 28 | 55 | 15 | 15 | 100 | 3 | 8
O=C(c1ccc(Cl)c(Cl)c1)C1NS(=O)(=O)c2ccc(Cl)cc2S1 (centres undefined) | 18 | 25 | 58 | 18 | 20 | 90 | 5 | 9
Cc1cc2c(cc1Cl)SC(C(=O)c1ccc3ccccc3c1)NS2(=O)=O (centres undefined) |  |  |  |  |  |  | 30 | 57
Cc1cc2c(cc1Cl)SC(C(=O)c1ccc(Cl)cc1)=NS2(=O)=O | 18 |  |  | 16 | 20 | 90 | 65 | 30
Cc1cc2c(cc1Cl)SC(C(=O)c1ccc(Br)cc1)NS2(=O)=O (centres undefined) |  |  |  |  |  |  | 3 | 4
O=C(c1ccc(Cl)cc1)C1NS(=O)(=O)c2ccc(Cl)cc2S1 (centres undefined) | 20 | 25 | 51 | 18 | 20 | 100 | 4 | 8
Cc1cc(Cl)cc2c1S(=O)(=O)N=C(C(=O)c1ccc(Cl)c(Cl)c1)S2 |  |  |  |  |  |  | 25 | 17
Cc1cc2c(cc1Cl)SC(C(=O)c1ccc(Cl)c(Cl)c1)=NS2(=O)=O |  |  |  |  |  |  | 7 | 15
Cc1cc2c(cc1Cl)SC(C(=O)c1ccc(Cl)c(Cl)c1)NS2(=O)=O (centres undefined) |  |  |  |  |  |  | 10 | 20
COc1ccc(C(=O)C2NS(=O)(=O)c3cc(C)c(Cl)cc3S2)cc1 (centres undefined) |  |  |  |  |  |  | 17 | 38
Cc1cc2c(cc1Cl)SC(C(=O)c1cccc([N+](=O)[O-])c1)=NS2(=O)=O |  |  |  |  |  |  | 50 | 57
COc1ccc(C(=O)C2=NS(=O)(=O)c3cc(C)c(Cl)cc3S2)cc1 |  |  |  |  |  |  | 33 | 30
